{"source": "ChEMBL document CHEMBL1142233", "about": "“Treatment of diabetes and atherosclerosis by inhibiting fatty-acid-binding protein aP2” (2007)", "key": {"Mus musculus [1]": {"tested_on": "Mus musculus", "experiment": "Decrease in blood glucose level in fed ob/ob mouse at 40 mg/kg/day, po after 2 weeks", "type": "functional, organism-based", "summary_of_the_method": "(§1)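 Male ob/ob mice given oral gavage daily for 6 weeks from 8 weeks old, n = 6 per group. Blood taken after 6 h fast before and after treatment; fed glucose taken at week 2. Glucose by meter on 3 μl whole blood, insulin by ultrasensitive ELISA, cholesterol, FFA and glycerol by colorimetric microplate assays.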"}, "Mus musculus [2]": {"tested_on": "Mus musculus", "experiment": "Increase in insulin-stimulated IRbeta tyrosine 1162/1163 phosphorylation in ob/ob mouse adipose tissue at 40 mg/kg/day, po relative to control", "type": "functional, organism-based", "summary_of_the_method": "(§2)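 Male ob/ob mice were dosed by oral gavage at 40 mg kg⁻¹ d⁻¹ or with vehicle. After 6 h food withdrawal and tribromoethanol anaesthesia, insulin (2 IU kg⁻¹) or PBS went into the portal vein. Adipose tissue was taken 3 min later, lysed and immunoblotted for IRβ pTyr1162/1163, AKT pSer473 and total proteins. Signals were quantified by densitometry.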"}, "Mus musculus [3]": {"tested_on": "Mus musculus", "experiment": "Effect on cholesterol level in 5-week old apoE-/- C57BL/6J mouse fed on western diet and administered with 15 mg/kg/day, po drug at 12 week in 12-18 week late intervention study", "type": "functional", "summary_of_the_method": "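Male Apoe−/− mice on western diet (21% fat, 0.21% cholesterol) from 4–5 weeks of age. Oral gavage for 6 weeks from age 5 or 12 weeks; vehicle 10% 1-methyl-2-pyrrolidone, 5% cremophor EL with ethanol in water. Blood taken after 6 h fast before and after treatment. Glucose by meter; insulin by ELISA; lipids and glycerol colorimetric.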"}, "Mus musculus [4]": {"tested_on": "Mus musculus", "experiment": "Increase in insulin-stimulated IRbeta tyrosine 1162/1163 phosphorylation in ob/ob mouse liver at 40 mg/kg/day, po relative to control", "type": "functional, organism-based", "summary_of_the_method": "(§3)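 Male ob/ob mice got 40 mg kg⁻¹ d⁻¹ by oral gavage or vehicle. After a 6 h fast under tribromoethanol anaesthesia, portal-vein insulin (2 IU kg⁻¹) or PBS was given. Liver was removed 3 min later, lysed and western-blotted for IRβ pTyr1162/1163 and AKT pSer473 against total IRβ and AKT, then quantified.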"}, "Mus musculus [5]": {"tested_on": "Mus musculus", "experiment": "Increase in insulin-stimulated AKT serine 473 phosphorylation in ob/ob mouse liver at 40 mg/kg/day, po relative to control", "type": "functional, organism-based", "summary_of_the_method": "as §3"}, "Adipocyte": {"tested_on": "Adipocyte", "experiment": "Decrease in fatty acid uptake in FABP-deficient mouse adipocytes reconstituted with exogenous aP2 after 24 hrs", "type": "functional, cell-based", "summary_of_the_method": "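Immortalized mouse pre-adipocytes differentiated with dexamethasone, IBMX, rosiglitazone and insulin, then insulin alone. Cells incubated 24 h in DMEM with 2% FBS plus inhibitor, then moved to DMEM with 2% BSA and given ³H-stearate at 37 °C for 30 min. Lysate counted by scintillation; values normalized to protein and expressed as % of untreated.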"}, "Mus musculus [6]": {"tested_on": "Mus musculus", "experiment": "Decrease in triglyceride level in ob/ob mouse at 40 mg/kg/day, po after 6 weeks relative to control", "type": "functional"}, "Macrophage [7]": {"tested_on": "Macrophage", "experiment": "Increase in cholesterol efflux in mouse aP2+/+ macrophage cells at 25 uM relative to control", "type": "functional, cell-based", "summary_of_the_method": "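Macrophages loaded 24 h in RPMI with 5% LPDS, 1 μCi ml⁻¹ ³H-cholesterol and 50 μg ml⁻¹ acLDL, ± 25 μM inhibitor. Equilibrated 24 h in 0.2% fatty-acid-free BSA ± inhibitor, then 4 h ± APOA1 20 μg ml⁻¹. Efflux = medium ³H as % of total, per mg protein; mouse lines normalized to untreated aP2+/+.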"}, "Macrophage [8]": {"tested_on": "Macrophage", "experiment": "Reduction of IL1-beta expressed in mouse aP2+/+ macrophage cells relative to control", "type": "functional, cell-based", "summary_of_the_method": "(§4)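 Mouse aP2⁺/⁺ and aP2-reconstituted aP2⁻/⁻ macrophage lines were grown in RPMI with FBS or 5% LPDS, with inhibitor in DMSO or vehicle. Mcp-1, Il1β, Il6 and Tnf mRNA were measured by SYBR Green qRT-PCR (annealing at 58 °C, 50 cycles), normalized to 18s rRNA and then to untreated cells. Mean ± s.e.m.; at least triplicate.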"}, "Mus musculus [9]": {"tested_on": "Mus musculus", "experiment": "Suppression of clamp hepatic glucose production in ob/ob mouse at 40 mg/kg/day, po after 4 weeks by hyperinsulinemic-euglycaemic clamp studies", "type": "functional, organism-based", "summary_of_the_method": "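Clamps were run in ob/ob mice after 4 weeks of oral gavage at 40 mg kg⁻¹ d⁻¹ (vehicle n = 7, treated n = 9), with jugular catheters placed 4 days earlier. Insulin was infused at 12.5 mU kg⁻¹ min⁻¹, 25% glucose at variable rates held basal glycaemia, and ³H-glucose ran at 0.1 μCi min⁻¹. Clamp hepatic glucose production = whole-body uptake minus glucose infusion rate.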"}, "Mus musculus [10]": {"tested_on": "Mus musculus", "experiment": "Increase in insulin-stimulated AKT serine 473 phosphorylation in ob/ob mouse adipose tissue at 40 mg/kg/day, po relative to control", "type": "functional, organism-based", "summary_of_the_method": "as §2"}, "Mus musculus [11]": {"tested_on": "Mus musculus", "experiment": "Decrease in insulin level in ob/ob mouse plasma at 40 mg/kg/day, po after 6 weeks relative to control", "type": "functional, organism-based", "summary_of_the_method": "as §1"}, "Mus musculus [12]": {"tested_on": "Mus musculus", "experiment": "Increase in adiponectin level in ob/ob mouse plasma at 40 mg/kg/day, po after 6 weeks relative to control", "type": "functional, organism-based", "summary_of_the_method": "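Plasma from male ob/ob mice after 6 weeks of daily oral gavage (started at 8 weeks), 6 h fasted, n = 6 per group. Adiponectin measured by ELISA.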"}, "Mus musculus [13]": {"tested_on": "Mus musculus", "experiment": "Increase in glucose uptake in epididymal fat in ob/ob mouse at 40 mg/kg/day, po after 4 weeks by hyperinsulinemic-euglycaemic clamp studies relative to control", "type": "functional, organism-based", "summary_of_the_method": "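Ob/ob mice after 4 weeks of treatment, jugular catheterized 4 days earlier. Clamp with insulin at 12.5 mU kg⁻¹ min⁻¹, variable 25% glucose to hold basal glucose, and ³H-glucose at 0.1 μCi min⁻¹ with 2-¹⁴C-DG. Tissue uptake computed from the fitted plasma 2-¹⁴C-DG curve and tissue 2-¹⁴C-DG-6-phosphate content. n = 7 and 9.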"}, "THP-1 [14]": {"tested_on": "THP-1", "experiment": "Reduction of transformation of human THP1 cells to foam cells at 25 uM after 3 days relative to control", "type": "functional, cell-based", "summary_of_the_method": "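PMA-differentiated THP-1 macrophages (100 nM, 24 h) were loaded with 50 μg ml⁻¹ acLDL for 24 h in 5% LPDS, then treated 3 days with 25 μM inhibitor or DMSO in 10% FBS. Cells were fixed in 10% formalin for 90 min and stained with Oil Red O for 3 h to view foam cells.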"}, "Mus musculus [15]": {"tested_on": "Mus musculus", "experiment": "Effect on cholesterol level in ob/ob mouse at 40 mg/kg/day, po after 6 weeks relative to control", "type": "functional", "summary_of_the_method": "as §1"}, "THP-1 [16]": {"tested_on": "THP-1", "experiment": "Reduction of IL6 expression in human THP1 cells expressing aP2 relative to control", "type": "functional, cell-based"}, "[17]": {"experiment": "Reduction of Mcp1 expression mouse aP2+/+ macrophage cells relative to control", "type": "functional, cell-based", "summary_of_the_method": "as §4"}, "[18]": {"experiment": "Reduction in total cholesterol ester content in mouse aP2-/-R macrophage cells (re-expression of aP2) at 25 uM relative to control", "type": "functional, cell-based"}, "Mus musculus [19]": {"tested_on": "Mus musculus", "experiment": "Attenuation of JNK1 activity in ob/ob mouse adipose tissue at 40 mg/kg/day, po", "type": "functional", "summary_of_the_method": "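Adipose lysate from male ob/ob mice (oral gavage 6 weeks from 8 weeks of age) immunoprecipitated with JNK1 antibody and protein A beads. Beads incubated with 10 μCi ³²P γATP, 10 μM ATP and 5 μg c-jun fusion protein at 30 °C for 20 min, then Laemmli stop.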"}, "Mus musculus [20]": {"tested_on": "Mus musculus", "experiment": "Increase in glucose metabolism in ob/ob mouse at 40 mg/kg/day, po after 4 weeks by glucose tolerance test", "type": "functional, organism-based", "summary_of_the_method": "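Male ob/ob mice after 4 weeks of daily 40 mg kg⁻¹ oral gavage (started at 8 weeks), n = 6 per group. Glucose tolerance tested with 0.5 g kg⁻¹ intraperitoneal glucose after an overnight fast.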"}}, "note": "Activity calls are given as the source filed them. The calls are words filed in the database; no cut-off is given here."}
{"molecule": "CCc1c(-c2ccccc2)c(-c2ccccc2)nn1-c1ccccc1-c1cccc(OCC(=O)O)c1", "values": [{"measurement": "Activity", "setting": "Mus musculus [1]", "value": "Active"}, {"measurement": "Activity", "setting": "Mus musculus [2]", "value": "Active"}, {"measurement": "Activity", "setting": "Mus musculus [3]", "value": 2277.2, "unit": "mg/dL"}, {"measurement": "Activity", "setting": "Mus musculus [4]", "value": "Active"}, {"measurement": "Activity", "setting": "Mus musculus [5]", "value": "Active"}, {"measurement": "Activity", "setting": "Adipocyte", "value": "Active"}, {"measurement": "Activity", "setting": "Mus musculus [6]", "value": 58, "unit": "mg/dL"}, {"measurement": "Activity", "setting": "Macrophage [7]", "value": "Active"}, {"measurement": "Activity", "setting": "Macrophage [8]", "value": "Active"}, {"measurement": "Activity", "setting": "Mus musculus [9]", "value": "Active"}, {"measurement": "Activity", "setting": "Mus musculus [10]", "value": "Active"}, {"measurement": "Activity", "setting": "Mus musculus [11]", "value": "Active"}, {"measurement": "Activity", "setting": "Mus musculus [12]", "value": "Active"}, {"measurement": "Activity", "setting": "Mus musculus [13]", "value": "Active"}, {"measurement": "Activity", "setting": "THP-1 [14]", "value": "Active"}, {"measurement": "Activity", "setting": "Mus musculus [15]", "value": 285.3, "unit": "mg/dL"}, {"measurement": "Activity", "setting": "THP-1 [16]", "value": "Active"}, {"measurement": "Activity", "setting": "[17]", "value": "Active"}, {"measurement": "Activity", "setting": "[18]", "value": "Active"}, {"measurement": "Activity", "setting": "Mus musculus [19]", "value": 40, "unit": "%"}, {"measurement": "Activity", "setting": "Mus musculus [20]", "value": "Active"}]}
